How the values were obtained:
[1] = Retention time of the compound by HPLC method; format: physicochemical
[2] = Drug distribution in eyes of C57BL/6J mouse bearing mouse B16F0 cells at 18 to 20 MBq, iv measured over 72 hrs by SPECT imaging study; format: ADME, organism-based, Eye; conditions: in vivo
Summary of the method: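 Female C57BL/6J mice (5–6 weeks) were inoculated s.c. on the left flank with 3 × 10^5 B16F0 cells in PBS and used after 11 days, with tumors 2–12 mm. Each received 18–20 MBq in 100 μL by lateral tail vein (n = 3 per tracer). Planar SPECT was done under isoflurane at 10–60 min, 3, 6, 24, 48 and 72 h. ROI pixel values were decay-corrected.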

[3] = tested on: Mus musculus; assay: Biodistribution in tumor of C57BL/6J mouse bearing mouse B16F0 cells at 0.37 to 1.85 MBq, iv after 48 hrs by gamma counting method; format: ADME, organism-based; conditions: in vivo
Summary of the method: (§1)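 Female C57BL/6J mice (5−6 weeks), s.c. inoculated on left flank with 3 × 10^5 B16F0 cells in Ca2+/Mg2+-free PBS, used 11 days later (tumors 2−12 mm). Radiotracer given via tail vein in 100 μL (~0.37 MBq for 1−24 h, 1.85 MBq for 48 h). Organs dissected, weighed, γ-counted, decay corrected. Expressed as % ID/g against injected-dose dilutions. Mean ± SEM, n = 5.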

[4] = tested on: Mus musculus; assay: Biodistribution in eyes of C57BL/6J mouse bearing mouse B16F0 cells at 0.37 to 1.85 MBq, iv after 1 hr by gamma counting method; format: ADME, organism-based, Eye; conditions: in vivo; summary of the method: as §1
[5] = tested on: Mus musculus; assay: Biodistribution in eyes of C57BL/6J mouse bearing mouse B16F0 cells at 0.37 to 1.85 MBq, iv after 3 hrs by gamma counting method; format: ADME, organism-based, Eye; conditions: in vivo; summary of the method: as §1
[6] = tested on: Mus musculus; assay: Biodistribution in eyes of C57BL/6J mouse bearing mouse B16F0 cells at 0.37 to 1.85 MBq, iv after 48 hrs by gamma counting method; format: ADME, organism-based, Eye; conditions: in vivo; summary of the method: as §1
[7] = tested on: Mus musculus; assay: Biodistribution in large gastrointestinal tract of C57BL/6J mouse bearing mouse B16F0 cells at 0.37 to 1.85 MBq, iv after 3 hrs by gamma counting method; format: ADME, organism-based, Large intestine; conditions: in vivo; summary of the method: as §1
[8] = tested on: Mus musculus; assay: Biodistribution in large gastrointestinal tract of C57BL/6J mouse bearing mouse B16F0 cells at 0.37 to 1.85 MBq, iv after 6 hrs by gamma counting method; format: ADME, organism-based; conditions: in vivo; summary of the method: as §1
[9] = tested on: Mus musculus; assay: Biodistribution in large gastrointestinal tract of C57BL/6J mouse bearing mouse B16F0 cells at 0.37 to 1.85 MBq, iv after 24 hrs by gamma counting method; format: ADME, organism-based, Large intestine; conditions: in vivo; summary of the method: as §1
[10] = tested on: Mus musculus; assay: Biodistribution in large gastrointestinal tract of C57BL/6J mouse bearing mouse B16F0 cells at 0.37 to 1.85 MBq, iv after 48 hrs by gamma counting method; format: ADME, organism-based; conditions: in vivo; summary of the method: as §1
[11] = tested on: Mus musculus; assay: Biodistribution in small gastrointestinal tract of C57BL/6J mouse bearing mouse B16F0 cells at 0.37 to 1.85 MBq, iv after 1 hr by gamma counting method; format: ADME, organism-based, Small intestine; conditions: in vivo; summary of the method: as §1
[12] = tested on: Mus musculus; assay: Biodistribution in small gastrointestinal tract of C57BL/6J mouse bearing mouse B16F0 cells at 0.37 to 1.85 MBq, iv after 6 hrs by gamma counting method; format: ADME, organism-based, Small intestine; conditions: in vivo; summary of the method: as §1
[13] = tested on: Mus musculus; assay: Biodistribution in small gastrointestinal tract of C57BL/6J mouse bearing mouse B16F0 cells at 0.37 to 1.85 MBq, iv after 48 hrs by gamma counting method; format: ADME, organism-based; conditions: in vivo; summary of the method: as §1
[14] = tested on: Mus musculus; assay: Biodistribution in thyroid gland of C57BL/6J mouse bearing mouse B16F0 cells at 0.37 to 1.85 MBq, iv after 1 hr by gamma counting method; format: ADME, organism-based; conditions: in vivo; summary of the method: as §1
[15] = tested on: Mus musculus; assay: Biodistribution in thyroid gland of C57BL/6J mouse bearing mouse B16F0 cells at 0.37 to 1.85 MBq, iv after 3 hrs by gamma counting method; format: ADME, organism-based; conditions: in vivo; summary of the method: as §1
[16] = tested on: Spleen; assay: Biodistribution in spleen of C57BL/6J mouse bearing mouse B16F0 cells at 0.37 to 1.85 MBq, iv after 3 hrs by gamma counting method; format: ADME, organism-based; conditions: in vivo; summary of the method: as §1
[17] = tested on: Spleen; assay: Biodistribution in spleen of C57BL/6J mouse bearing mouse B16F0 cells at 0.37 to 1.85 MBq, iv after 6 hrs by gamma counting method; format: ADME, organism-based; conditions: in vivo; summary of the method: as §1
[18] = tested on: Spleen; assay: Biodistribution in spleen of C57BL/6J mouse bearing mouse B16F0 cells at 0.37 to 1.85 MBq, iv after 48 hrs by gamma counting method; format: ADME, organism-based; conditions: in vivo; summary of the method: as §1
[19] = tested on: Liver; assay: Biodistribution in liver of C57BL/6J mouse bearing mouse B16F0 cells at 0.37 to 1.85 MBq, iv after 1 hr by gamma counting method; format: ADME, organism-based; conditions: in vivo; summary of the method: as §1
[20] = tested on: Liver; assay: Biodistribution in liver of C57BL/6J mouse bearing mouse B16F0 cells at 0.37 to 1.85 MBq, iv after 6 hrs by gamma counting method; format: ADME, organism-based; conditions: in vivo; summary of the method: as §1
[21] = tested on: Liver; assay: Biodistribution in liver of C57BL/6J mouse bearing mouse B16F0 cells at 0.37 to 1.85 MBq, iv after 24 hrs by gamma counting method; format: ADME, organism-based; conditions: in vivo; summary of the method: as §1
[22] = tested on: Liver; assay: Biodistribution in liver of C57BL/6J mouse bearing mouse B16F0 cells at 0.37 to 1.85 MBq, iv after 48 hrs by gamma counting method; format: ADME, organism-based; conditions: in vivo; summary of the method: as §1
[23] = tested on: Kidney; assay: Biodistribution in kidney of C57BL/6J mouse bearing mouse B16F0 cells at 0.37 to 1.85 MBq, iv after 1 hr by gamma counting method; format: ADME, organism-based; conditions: in vivo; summary of the method: as §1
[24] = tested on: Kidney; assay: Biodistribution in kidney of C57BL/6J mouse bearing mouse B16F0 cells at 0.37 to 1.85 MBq, iv after 48 hrs by gamma counting method; format: ADME, organism-based; conditions: in vivo; summary of the method: as §1
[25] = tested on: Mus musculus; assay: Whole body clearance in C57BL/6J mouse bearing mouse B16F0 cells at 0.37 to 1.85 MBq, iv after 16 hrs by gamma counting method; format: ADME, organism-based; conditions: in vivo
[26] = Ratio of AUC in tumor to skin of C57BL/6J mouse bearing mouse B16F0 cells at 0.37 to 1.85 MBq, iv by gamma counting method; format: ADME, organism-based; conditions: in vivo
Summary of the method: (§2)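 Biodistribution in B16F0-bearing C57BL/6J mice given i.v. tail-vein tracer (~0.37 MBq for 1–24 h, 1.85 MBq for 48 h). Sacrifice at 1, 3, 6, 16, 24 and 48 h, then organs dissected, weighed and γ-counted as decay-corrected % ID/g. Tumor AUC divided by each organ AUC; mean of ratios ± SEM, n = 5.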

[27] = Ratio of AUC in tumor to eyes of C57BL/6J mouse bearing mouse B16F0 cells at 0.37 to 1.85 MBq, iv by gamma counting method; format: ADME, organism-based; conditions: in vivo; summary of the method: as §2
[28] = Ratio of AUC in tumor to gastrointestinal tract of C57BL/6J mouse bearing mouse B16F0 cells at 0.37 to 1.85 MBq, iv by gamma counting method; format: ADME, organism-based; conditions: in vivo; summary of the method: as §2
[29] = Stability in eyes of C57BL/6J mouse bearing mouse B16F0 cells assessed as intact parent compound level at 0.37 to 1.85 MBq, iv after 24 hrs by radio-HPLC and radio-TLC method; format: ADME, organism-based, Eye; conditions: in the assay text read “20 MBq” for “0.37 to 1.85 MBq”, read-out: Stability
Summary of the method: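 Tumor-bearing C57BL/6J mice were sampled 3 and 24 h after i.v. tracer. Tissue was sonicated in CH3CN/water (3:2) with cold iodo standard and KI, then centrifuged. Urine was diluted and spiked; plasma was spiked, with CH3CN precipitation for TLC. Intact fraction came from silica radio-TLC (spot matching standard Rf) and radio-HPLC with precolumn/C18 column switching.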

O=C(CN1Cc2ccccc2C1=O)N1C[C@H]2CN(Cc3ccc([123I])cc3)C[C@H]2C1
Retention_time [1]: 16.7 min | Drug uptake [2]: Active | Drug uptake [3]: 5 % ID/g | Drug uptake [4]: 18.2 % ID/g | Drug uptake [5]: 18.5 % ID/g | Drug uptake [6]: 15.8 % ID/g | Drug uptake [7]: 21.4 % ID/g | Drug uptake [8]: 23.1 % ID/g | Drug uptake [9]: 1 % ID/g | Drug uptake [10]: 0.1 % ID/g | Drug uptake [11]: 21.4 % ID/g | Drug uptake [12]: 2.6 % ID/g | Drug uptake [13]: 0.1 % ID/g | Drug uptake [14]: 1.9 % ID/g | Drug uptake [15]: 1.5 % ID/g | Drug uptake [16]: 0.5 % ID/g | Drug uptake [17]: 0.4 % ID/g | Drug uptake [18]: 0.09 % ID/g | Drug uptake [19]: 12.3 % ID/g | Drug uptake [20]: 3.1 % ID/g | Drug uptake [21]: 0.4 % ID/g | Drug uptake [22]: 0.2 % ID/g | Drug uptake [23]: 15.8 % ID/g | Drug uptake [24]: 0.2 % ID/g | CL [25]: > 98% | Ratio [26]: 23.1 | Ratio [27]: 0.42 | Ratio [28]: 2.9 | remaining at 24 h [29]: 80%

O=C(c1ccc2c(n1)NCCC2)N1CCN(Cc2ccc([123I])cc2)CC1
Retention_time [1]: 16.6 min | Drug uptake [2]: Active | Drug uptake [3]: 5.6 % ID/g | Drug uptake [4]: 40.3 % ID/g | Drug uptake [5]: 56.4 % ID/g | Drug uptake [6]: 19 % ID/g | Drug uptake [7]: 59.6 % ID/g | Drug uptake [8]: 87.1 % ID/g | Drug uptake [9]: 1.7 % ID/g | Drug uptake [10]: 0.2 % ID/g | Drug uptake [11]: 45.6 % ID/g | Drug uptake [12]: 11.5 % ID/g | Drug uptake [13]: 0.1 % ID/g | Drug uptake [14]: 5.1 % ID/g | Drug uptake [15]: 2.7 % ID/g | Drug uptake [16]: 2 % ID/g | Drug uptake [17]: 1 % ID/g | Drug uptake [18]: 0.05 % ID/g | Drug uptake [19]: 19.5 % ID/g | Drug uptake [20]: 6.3 % ID/g | Drug uptake [21]: 0.8 % ID/g | Drug uptake [22]: 0.2 % ID/g | Drug uptake [23]: 15.6 % ID/g | Drug uptake [24]: 0.4 % ID/g | CL [25]: > 98% | Ratio [26]: 40.9 | Ratio [27]: 0.52 | Ratio [28]: 1.8 | remaining at 24 h [29]: 35%
